Reference: ChEMBL document CHEMBL1240380, “Acinetobacter baumannii increases tolerance to antibiotics in response to monovalent cations” (Antimicrob Agents Chemother, 2010)
Active and inactive are the calls of the source. The calls are words filed in the database; no cut-off is given here.

What was measured:
Acinetobacter baumannii [1] = assay: Antibacterial activity against Acinetobacter baumannii isolate 510 isolated from human sputum; format: functional, organism-based
Acinetobacter baumannii [2] = assay: Antibacterial activity against Acinetobacter baumannii isolate 2824 isolated from human urine; format: functional, organism-based
Acinetobacter baumannii [3] = assay: Antibacterial activity against Acinetobacter baumannii isolate 2898 isolated from human ankle; format: functional, organism-based
Acinetobacter baumannii [4] = assay: Antibacterial activity against Acinetobacter baumannii isolate 4860 isolated from human urine; format: functional, organism-based
Acinetobacter baumannii [5] = assay: Antibacterial activity against Acinetobacter baumannii isolate 5191 isolated from human urine; format: functional, organism-based
Acinetobacter baumannii [6] = assay: Antibacterial activity against Acinetobacter baumannii ATCC 17978 assessed as bacterial growth at 0.09 mg/L in presence of 150 mM NaCl; format: functional, organism-based
Method in brief: (§1)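 Overnight cultures were diluted 1:100 in NaCl-free MHB and grown to OD600 0.4. They were then diluted to 10^5 CFU/ml in MHB with or without 150 mM NaCl, plus or minus antibiotic. Growth was run in triplicate for 12 h at 37°C with shaking at 180 rpm, and OD600 was read every 2 h.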

Acinetobacter baumannii [7] = assay: Antibacterial activity against Acinetobacter baumannii using MHB medium assessed as bacterial growth at 0.09 mg/L in presence of 150 mM of KCl; format: functional, organism-based
Method in brief: as §1, with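 “Growth-curve challenge with 150 mM KCl in place of NaCl. Overnight” for “Overnight”, “KCl,” for “NaCl,”, “plus” for “plus or minus”, “Cultures ran” for “Growth was run”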

Acinetobacter baumannii [8] = assay: Antibacterial activity against Acinetobacter baumannii ATCC 17978 assessed as bacterial growth at 0.0625 mg/L in presence of 150 mM NaCl; format: functional; method in brief: as §1
Acinetobacter baumannii [9] = assay: Antibacterial activity against Acinetobacter baumannii ATCC 17978 isolated from human CSF; format: functional, organism-based

Structure (SMILES): O=C(O)c1cn(C2CC2)c2cc(N3CCNCC3)c(F)cc2c1=O
- Activity (Acinetobacter baumannii [1]): inactive
- Activity (Acinetobacter baumannii [2]): inactive
- Activity (Acinetobacter baumannii [3]): inactive
- Activity (Acinetobacter baumannii [4]): inactive
- Activity (Acinetobacter baumannii [5]): inactive

Structure (SMILES): CN(C)[C@@H]1C(O)=C(C(N)=O)C(=O)[C@@]2(O)C(O)=C3C(=O)c4c(O)cccc4[C@@](C)(O)[C@H]3C[C@@H]12
- Activity (Acinetobacter baumannii [2]): inactive
- Activity (Acinetobacter baumannii [4]): inactive
- Activity (Acinetobacter baumannii [5]): inactive

Structure (SMILES): CO/N=C(\C(=O)N[C@@H]1C(=O)N2C(C(=O)O)=C(CSc3nc(=O)c(O)nn3C)CS[C@H]12)c1csc(N)n1
- Activity (Acinetobacter baumannii [1]): inactive
- Activity (Acinetobacter baumannii [2]): inactive
- Activity (Acinetobacter baumannii [3]): inactive
- Activity (Acinetobacter baumannii [4]): inactive
- Activity (Acinetobacter baumannii [5]): inactive

Structure (SMILES): C[C@H]1COc2c(N3CCN(C)CC3)c(F)cc3c(=O)c(C(=O)O)cn1c23
- Activity (Acinetobacter baumannii [6]): inactive
- Activity (Acinetobacter baumannii [7]): inactive
- Activity (Acinetobacter baumannii [2]): inactive
- Activity (Acinetobacter baumannii [4]): inactive
- Activity (Acinetobacter baumannii [5]): inactive

Structure (SMILES): C[C@@H](O)[C@H]1C(=O)N2C(C(=O)O)=C(SCCNC=N)C[C@H]12
- Activity (Acinetobacter baumannii [8]): inactive
- Activity (Acinetobacter baumannii [9]): Active
- Activity (Acinetobacter baumannii [1]): Active
- Activity (Acinetobacter baumannii [2]): Active
- Activity (Acinetobacter baumannii [3]): Active
- Activity (Acinetobacter baumannii [4]): Active
- Activity (Acinetobacter baumannii [5]): Active

Structure (SMILES): CO/N=C(\C(=O)N[C@@H]1C(=O)N2C(C(=O)[O-])=C(C[N+]3(C)CCCC3)CS[C@H]12)c1csc(N)n1
- Activity (Acinetobacter baumannii [9]): Active
- Activity (Acinetobacter baumannii [1]): inactive
- Activity (Acinetobacter baumannii [2]): inactive
- Activity (Acinetobacter baumannii [3]): inactive
- Activity (Acinetobacter baumannii [4]): inactive
- Activity (Acinetobacter baumannii [5]): inactive

Structure (SMILES): NC[C@H]1O[C@H](O[C@H]2[C@H](O)[C@@H](O[C@H]3O[C@H](CO)[C@@H](O)[C@H](N)[C@H]3O)[C@H](N)C[C@@H]2N)[C@H](N)C[C@@H]1O
- Activity (Acinetobacter baumannii [9]): Active
- Activity (Acinetobacter baumannii [1]): inactive
- Activity (Acinetobacter baumannii [2]): inactive
- Activity (Acinetobacter baumannii [3]): inactive
- Activity (Acinetobacter baumannii [4]): inactive
- Activity (Acinetobacter baumannii [5]): inactive
